Assay results reported in ChEMBL document CHEMBL3774372, “Design, physico-chemical properties and biological evaluation of some new N-[(phenoxy)alkyl]- and N-{2-[2-(phenoxy)ethoxy]ethyl}aminoalkanols as anticonvulsant agents” (Bioorg Med Chem, 2016).
Active and inactive are the calls of the source.

Experiments:
[1] = biological target: D(4) dopamine receptor (Homo sapiens) (UniProt P21917); experiment: Displacement of [3H]methylspiperone from human recombinant Dopamine D4.4 receptor expressed in CHO cells at 10^-5 M; format: cell-based
D(4) dopamine receptor (Homo sapiens), sequence (P21917 whole entry): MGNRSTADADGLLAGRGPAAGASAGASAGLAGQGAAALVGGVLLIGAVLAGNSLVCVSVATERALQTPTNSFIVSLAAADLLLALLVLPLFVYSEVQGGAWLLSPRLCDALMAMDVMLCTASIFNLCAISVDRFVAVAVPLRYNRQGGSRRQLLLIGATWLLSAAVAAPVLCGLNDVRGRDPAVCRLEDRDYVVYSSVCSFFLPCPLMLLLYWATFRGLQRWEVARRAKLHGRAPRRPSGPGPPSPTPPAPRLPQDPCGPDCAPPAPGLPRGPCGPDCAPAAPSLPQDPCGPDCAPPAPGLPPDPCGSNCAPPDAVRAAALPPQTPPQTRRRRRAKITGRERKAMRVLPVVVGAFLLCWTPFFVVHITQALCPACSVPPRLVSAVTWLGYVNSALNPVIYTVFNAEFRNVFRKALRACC
How it was run: (§1)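 Radioligand displacement screen with the test agent at a single 10^-5 M concentration; receptor source and radioligand per target as tabulated (recombinant human cell lines or rat cerebral cortex/urinary bladder).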

[2] = biological target: Translocator protein (Rattus norvegicus) (UniProt P16257); experiment: Displacement of [3H]PK 11195 from rat heart peripheral-type benzodiazepine receptor at 10^-5 M
Translocator protein (Rattus norvegicus), sequence (P16257 whole entry, looked up): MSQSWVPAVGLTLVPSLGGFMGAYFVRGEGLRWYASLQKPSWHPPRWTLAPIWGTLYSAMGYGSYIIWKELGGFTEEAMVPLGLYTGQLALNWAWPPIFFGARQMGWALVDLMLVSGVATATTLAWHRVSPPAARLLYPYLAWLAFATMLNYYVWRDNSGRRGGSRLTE
How it was run: (§2)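 Radioligand binding screen run at a single test concentration of 10^-5 M. Each target used its stated receptor source (human recombinant CHO or HEK-293 cells, endogenous cell lines, or rat tissue membranes) with the listed radioligand.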

[3] = biological target: Muscarinic acetylcholine receptor M4 (Homo sapiens) (UniProt P08173); experiment: Displacement of [3H]4-DAMP from human recombinant muscarinic M4 receptor expressed in CHO cells at 10^-5 M; format: cell-based; how it was run: as §2
[4] = biological target: D(1B) dopamine receptor (Homo sapiens) (UniProt P21918); experiment: Displacement of [3H]SCH23390 from human recombinant Dopamine D5 receptor expressed in GH4 cells at 10^-5 M; format: cell-based; how it was run: as §1
[5] = biological target: Muscarinic acetylcholine receptor M5 (Homo sapiens) (UniProt P08912); experiment: Displacement of [3H]4-DAMP from human recombinant muscarinic M5 receptor expressed in CHO cells at 10^-5 M; format: cell-based; how it was run: as §2
[6] = biological target: Vasopressin V1a receptor (Homo sapiens) (UniProt P37288); experiment: Displacement of [3H]AVP from human recombinant arginine vasopressin receptor 1a expressed in CHO cells at 10^-5 M; format: cell-based; how it was run: as §2
[7] = biological target: D(2) dopamine receptor (Homo sapiens) (UniProt P14416); experiment: Displacement of [3H]methylspiperone from human recombinant Dopamine D2S receptor expressed in HEK293 cells at 10^-5 M; format: cell-based; how it was run: as §1
[8] = biological target: Beta-1 adrenergic receptor (Homo sapiens) (UniProt P08588); experiment: Displacement of [3H](-)CGP12177 from human recombinant Beta-1 adrenergic receptor expressed in HEK293 cells at 10^-5 M; format: cell-based; how it was run: as §2
[9] = species on record: Rattus norvegicus; experiment: Displacement of [3H]TCP from rat cerebral cortex PCP receptor at 10^-5 M; format: tissue-based; how it was run: as §1
[10] = biological target: Substance-K receptor (Homo sapiens) (UniProt P21452); experiment: Displacement of [125I]NKA from human recombinant NK2 receptor expressed in CHO cells at 10^-5 M; format: cell-based; how it was run: as §2
Substance-K receptor (Homo sapiens), sequence (P21452 whole entry): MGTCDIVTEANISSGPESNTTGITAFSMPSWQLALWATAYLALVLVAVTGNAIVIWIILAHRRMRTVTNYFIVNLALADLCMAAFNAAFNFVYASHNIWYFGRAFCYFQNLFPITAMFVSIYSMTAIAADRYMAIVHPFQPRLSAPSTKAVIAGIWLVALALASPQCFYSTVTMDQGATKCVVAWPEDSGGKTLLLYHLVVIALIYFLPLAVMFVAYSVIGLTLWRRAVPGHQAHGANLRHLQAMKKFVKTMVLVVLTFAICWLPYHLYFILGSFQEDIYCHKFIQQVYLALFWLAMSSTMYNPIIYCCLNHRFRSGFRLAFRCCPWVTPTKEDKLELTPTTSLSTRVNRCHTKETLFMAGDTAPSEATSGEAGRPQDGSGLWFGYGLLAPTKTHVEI

[11] = biological target: D(1A) dopamine receptor (Homo sapiens) (UniProt P21728); experiment: Displacement of [3H]SCH23390 from human recombinant Dopamine D1 receptor expressed in CHO cells at 10^-5 M; format: cell-based; how it was run: as §1
[12] = biological target: Endothelin-1 receptor (Homo sapiens) (UniProt P25101); experiment: Displacement of [125I]Endothelin-1 from human recombinant Endothelin-1 receptor expressed in CHO cells at 10^-5 M; format: cell-based; how it was run: as §2
Endothelin-1 receptor (Homo sapiens), sequence (P25101 whole entry): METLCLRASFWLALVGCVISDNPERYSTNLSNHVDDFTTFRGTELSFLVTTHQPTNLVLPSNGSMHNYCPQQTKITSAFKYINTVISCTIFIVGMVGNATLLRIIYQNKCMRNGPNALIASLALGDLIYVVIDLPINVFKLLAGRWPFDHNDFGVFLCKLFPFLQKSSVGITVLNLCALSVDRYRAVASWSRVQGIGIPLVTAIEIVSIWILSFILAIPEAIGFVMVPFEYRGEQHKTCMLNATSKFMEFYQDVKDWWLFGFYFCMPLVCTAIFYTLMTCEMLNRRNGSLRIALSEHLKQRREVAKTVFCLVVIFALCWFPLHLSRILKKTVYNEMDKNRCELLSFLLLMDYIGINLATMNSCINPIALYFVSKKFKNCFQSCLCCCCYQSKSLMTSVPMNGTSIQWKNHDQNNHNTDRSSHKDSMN

[13] = biological target: 5-hydroxytryptamine receptor 2C (Homo sapiens) (UniProt P28335); experiment: Displacement of [3H][…] from human recombinant 5-HT2C receptor expressed in HEK293 cells at 10^-5 M; format: cell-based; how it was run: as §1
5-hydroxytryptamine receptor 2C (Homo sapiens), sequence (P28335 whole entry): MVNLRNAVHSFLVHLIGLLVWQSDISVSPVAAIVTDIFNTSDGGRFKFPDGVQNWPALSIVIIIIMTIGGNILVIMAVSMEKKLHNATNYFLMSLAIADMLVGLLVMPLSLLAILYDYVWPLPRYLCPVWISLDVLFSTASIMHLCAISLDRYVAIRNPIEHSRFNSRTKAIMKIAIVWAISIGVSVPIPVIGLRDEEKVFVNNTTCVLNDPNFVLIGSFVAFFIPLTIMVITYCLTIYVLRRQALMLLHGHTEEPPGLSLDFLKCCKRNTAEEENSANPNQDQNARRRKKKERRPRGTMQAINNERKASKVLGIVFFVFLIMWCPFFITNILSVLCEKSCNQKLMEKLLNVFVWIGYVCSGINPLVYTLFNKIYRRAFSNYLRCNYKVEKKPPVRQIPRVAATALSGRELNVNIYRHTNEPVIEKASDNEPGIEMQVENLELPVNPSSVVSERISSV

[14] = biological target: 5-hydroxytryptamine receptor 2A (Homo sapiens) (UniProt P28223); experiment: Displacement of [3H]ketanserin from human recombinant 5-HT2A receptor expressed in HEK293 cells at 10^-5 M; format: cell-based; how it was run: as §1
5-hydroxytryptamine receptor 2A (Homo sapiens), sequence (P28223 whole entry): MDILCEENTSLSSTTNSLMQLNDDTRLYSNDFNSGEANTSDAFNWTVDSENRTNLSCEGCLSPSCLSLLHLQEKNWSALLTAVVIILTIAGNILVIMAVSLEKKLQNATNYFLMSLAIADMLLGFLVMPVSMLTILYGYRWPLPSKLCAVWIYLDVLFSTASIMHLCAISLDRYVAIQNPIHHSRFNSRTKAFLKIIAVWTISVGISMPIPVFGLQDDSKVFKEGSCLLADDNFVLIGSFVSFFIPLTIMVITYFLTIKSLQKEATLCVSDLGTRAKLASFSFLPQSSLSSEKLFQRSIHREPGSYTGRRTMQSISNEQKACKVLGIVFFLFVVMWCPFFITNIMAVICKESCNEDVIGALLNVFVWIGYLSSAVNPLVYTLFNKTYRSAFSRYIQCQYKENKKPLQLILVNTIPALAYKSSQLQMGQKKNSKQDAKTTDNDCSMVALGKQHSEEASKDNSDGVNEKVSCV

[15] = biological target: Adenosine receptor A3 (Homo sapiens) (UniProt P0DMS8); experiment: Displacement of [125I]ABMECA from human recombinant adenosine A3 receptor expressed in HEK293 cells at 10^-5 M; format: cell-based; how it was run: as §2
Adenosine receptor A3 (Homo sapiens), sequence (P0DMS8 whole entry): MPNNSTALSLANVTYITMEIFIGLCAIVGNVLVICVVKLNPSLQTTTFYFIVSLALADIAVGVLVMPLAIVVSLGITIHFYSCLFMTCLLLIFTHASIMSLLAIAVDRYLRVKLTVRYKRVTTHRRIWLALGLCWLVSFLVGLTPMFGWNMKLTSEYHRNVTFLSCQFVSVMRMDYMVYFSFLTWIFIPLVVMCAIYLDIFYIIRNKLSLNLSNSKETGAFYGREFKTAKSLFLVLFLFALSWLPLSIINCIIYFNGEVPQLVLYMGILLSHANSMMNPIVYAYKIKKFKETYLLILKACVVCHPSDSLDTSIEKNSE

[16] = biological target: Kappa-type opioid receptor (Rattus norvegicus) (UniProt P34975); experiment: Displacement of [3H]U 69593 from rat recombinant kappa-type opioid receptor expressed in CHO cells at 10^-5 M; format: cell-based; how it was run: as §1
[17] = biological target: 5-hydroxytryptamine receptor 2B (Homo sapiens, UniProt P41595); experiment: Displacement of [125I](+/-)DOI from human recombinant 5-HT2B receptor expressed in CHO cells at 10^-5 M; format: cell-based
[18] = biological target: Glucocorticoid receptor (Homo sapiens) (UniProt P04150); experiment: Displacement of [3H]dexamethasone from glucocorticoid receptor in human IM9 cells at 10^-5 M; format: cell-based; conditions: IM-9; how it was run: as §1
[19] = biological target: Prostaglandin E2 receptor EP4 subtype (Homo sapiens) (UniProt P35408); experiment: Displacement of [3H]PGE2 from human recombinant prostanoid EP4 receptor expressed in HEK293 cells at 10^-5 M; format: cell-based; how it was run: as §2
[20] = biological target: Sodium-dependent dopamine transporter (Homo sapiens) (UniProt Q01959); experiment: Displacement of [3H]BTCP from human recombinant dopamine transporter expressed in CHO cells at 10^-5 M; format: cell-based; how it was run: as §2
Sodium-dependent dopamine transporter (Homo sapiens), sequence (Q01959 whole entry): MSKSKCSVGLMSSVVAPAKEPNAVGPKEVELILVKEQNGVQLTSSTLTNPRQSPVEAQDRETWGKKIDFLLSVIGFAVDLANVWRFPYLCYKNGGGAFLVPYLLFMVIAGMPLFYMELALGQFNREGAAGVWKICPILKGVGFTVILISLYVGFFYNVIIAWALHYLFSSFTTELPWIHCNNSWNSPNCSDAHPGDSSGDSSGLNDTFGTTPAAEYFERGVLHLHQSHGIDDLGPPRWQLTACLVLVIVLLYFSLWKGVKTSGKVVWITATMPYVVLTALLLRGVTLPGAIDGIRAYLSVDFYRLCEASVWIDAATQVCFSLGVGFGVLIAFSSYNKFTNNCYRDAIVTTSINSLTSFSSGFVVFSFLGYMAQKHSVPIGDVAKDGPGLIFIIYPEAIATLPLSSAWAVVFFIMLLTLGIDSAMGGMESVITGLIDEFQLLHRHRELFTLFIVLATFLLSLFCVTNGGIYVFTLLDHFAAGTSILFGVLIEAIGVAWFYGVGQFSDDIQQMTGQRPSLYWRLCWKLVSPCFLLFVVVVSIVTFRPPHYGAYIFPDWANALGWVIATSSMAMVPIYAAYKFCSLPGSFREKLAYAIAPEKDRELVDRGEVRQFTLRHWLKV

[21] = biological target: Melanocortin receptor 4 (Homo sapiens) (UniProt P32245); experiment: Displacement of [125I]NDP-alpha-MSH from human recombinant MC4 receptor expressed in CHO cells at 10^-5 M; format: cell-based; how it was run: as §2
[22] = biological target: 5-hydroxytryptamine receptor 1A (Homo sapiens) (UniProt P08908); experiment: Displacement of [3H]8-OHDPAT from human recombinant 5-HT1A receptor expressed in HEK293 cells at 10^-5 M; format: cell-based; how it was run: as §2
[23] = biological target: Adrenergic receptor alpha-1 (Rattus norvegicus) (UniProt P15823+P23944+P43140); experiment: Displacement of [3H]prazosin from rat cerebral cortex Alpha-1 adrenergic receptor at 10^-5 M; format: tissue-based; how it was run: as §1
[24] = biological target: B2 bradykinin receptor (Homo sapiens) (UniProt P30411); experiment: Displacement of [3H]bradykinin from human recombinant B2 bradykinin receptor at 10^-5 M; how it was run: as §1
B2 bradykinin receptor (Homo sapiens), sequence (P30411 whole entry): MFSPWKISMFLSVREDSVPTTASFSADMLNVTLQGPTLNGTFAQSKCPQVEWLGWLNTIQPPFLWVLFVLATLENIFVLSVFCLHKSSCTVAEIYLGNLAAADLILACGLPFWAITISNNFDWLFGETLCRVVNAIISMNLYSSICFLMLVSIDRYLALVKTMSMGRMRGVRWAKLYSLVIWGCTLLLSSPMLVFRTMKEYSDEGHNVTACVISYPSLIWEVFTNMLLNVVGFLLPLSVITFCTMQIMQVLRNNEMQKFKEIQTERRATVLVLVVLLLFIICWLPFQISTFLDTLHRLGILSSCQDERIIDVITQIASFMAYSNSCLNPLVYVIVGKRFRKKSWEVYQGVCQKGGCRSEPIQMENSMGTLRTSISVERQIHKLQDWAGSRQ

[25] = biological target: Sodium-dependent noradrenaline transporter (Homo sapiens) (UniProt P23975); experiment: Displacement of [3H]nisoxentine from human recombinant norepinephrine transporter expressed in CHO cells at 10^-5 M; format: cell-based; how it was run: as §1
[26] = biological target: 5-hydroxytryptamine receptor 1B (Rattus norvegicus) (UniProt P28564); experiment: Displacement of [125I]CYP from rat cerebral cortex 5-HT1B receptor at 10^-5 M in the presence of isoproternol; format: tissue-based; how it was run: as §2
[27] = biological target: Cholecystokinin receptor type A (Homo sapiens) (UniProt P32238); experiment: Displacement of [125I]CCK-8s from human recombinant CCK-A receptor expressed in CHO cells at 10^-5 M; format: cell-based; how it was run: as §2
Cholecystokinin receptor type A (Homo sapiens), sequence (P32238 whole entry): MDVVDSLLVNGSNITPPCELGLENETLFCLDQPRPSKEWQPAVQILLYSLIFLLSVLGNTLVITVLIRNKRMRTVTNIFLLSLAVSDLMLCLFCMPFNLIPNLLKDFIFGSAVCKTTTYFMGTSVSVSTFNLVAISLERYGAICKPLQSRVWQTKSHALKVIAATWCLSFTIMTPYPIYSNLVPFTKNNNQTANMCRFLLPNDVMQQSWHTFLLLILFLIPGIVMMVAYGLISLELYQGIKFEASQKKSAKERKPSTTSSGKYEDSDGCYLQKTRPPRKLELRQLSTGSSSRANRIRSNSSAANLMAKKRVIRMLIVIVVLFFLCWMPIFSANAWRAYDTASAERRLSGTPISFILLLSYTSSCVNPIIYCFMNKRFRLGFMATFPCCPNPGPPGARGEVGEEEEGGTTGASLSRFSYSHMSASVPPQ

[28] = biological target: C-X-C chemokine receptor type 2 (Homo sapiens) (UniProt P25025); experiment: Displacement of [125I]IL-8 from human recombinant CXCR2 receptor expressed in HEK293 cells at 10^-5 M; format: cell-based; how it was run: as §2
C-X-C chemokine receptor type 2 (Homo sapiens), sequence (P25025 whole entry): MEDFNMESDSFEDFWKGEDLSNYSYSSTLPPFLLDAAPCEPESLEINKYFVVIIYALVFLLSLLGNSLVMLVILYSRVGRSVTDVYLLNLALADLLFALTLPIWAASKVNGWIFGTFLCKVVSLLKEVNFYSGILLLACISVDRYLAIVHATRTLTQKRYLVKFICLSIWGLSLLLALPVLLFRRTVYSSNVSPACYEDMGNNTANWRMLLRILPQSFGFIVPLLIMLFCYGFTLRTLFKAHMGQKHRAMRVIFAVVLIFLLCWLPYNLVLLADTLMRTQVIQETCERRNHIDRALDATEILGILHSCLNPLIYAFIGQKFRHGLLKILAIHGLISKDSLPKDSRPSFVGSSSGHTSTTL

[29] = test system: Mus musculus; experiment: Anticonvulsant activity in mouse assessed as protection against subcutaneous pentylenetetrazol-induced seizures at 30 mg/kg, ip measured after 0.5 hrs; format: functional, organism-based
How it was run: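 Mice dosed ip as 0.5% methylcellulose suspension; pentylenetetrazole 85 mg/kg in 0.9% NaCl injected subcutaneously into posterior midline, animals watched at least 30 min. Protection = no threshold seizure (single clonic spasm episode lasting ≥5 s); scored protected/tested.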

[30] = biological target: Muscarinic acetylcholine receptor M2 (Homo sapiens) (UniProt P08172); experiment: Displacement of [3H]AF-DX384 from human recombinant muscarinic M2 receptor expressed in CHO cells at 10^-5 M; format: cell-based; how it was run: as §2
[31] = biological target: Cannabinoid receptor 1 (Homo sapiens) (UniProt P21554); experiment: Displacement of [3H]CP 55940 from human recombinant CB1 receptor expressed in CHO cells at 10^-5 M; format: cell-based; how it was run: as §2
Cannabinoid receptor 1 (Homo sapiens), sequence (P21554 whole entry): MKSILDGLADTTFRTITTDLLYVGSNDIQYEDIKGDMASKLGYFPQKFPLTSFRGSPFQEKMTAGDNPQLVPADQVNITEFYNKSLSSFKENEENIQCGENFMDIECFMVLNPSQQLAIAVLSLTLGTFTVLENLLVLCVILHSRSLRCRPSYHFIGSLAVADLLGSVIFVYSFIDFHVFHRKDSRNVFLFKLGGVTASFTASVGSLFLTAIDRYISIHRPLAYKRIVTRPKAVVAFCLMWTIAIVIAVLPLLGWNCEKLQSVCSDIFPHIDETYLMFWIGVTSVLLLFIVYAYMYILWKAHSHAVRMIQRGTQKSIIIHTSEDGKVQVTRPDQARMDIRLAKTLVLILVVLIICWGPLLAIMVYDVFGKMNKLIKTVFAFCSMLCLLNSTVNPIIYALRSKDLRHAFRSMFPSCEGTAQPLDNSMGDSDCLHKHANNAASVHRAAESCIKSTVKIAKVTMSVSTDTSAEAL

Structure (SMILES) | inhibition [1] [%] | inhibition [2] [%] | inhibition [3] [%] | inhibition [4] [%] | inhibition [5] [%] | inhibition [6] [%] | inhibition [7] [%] | inhibition [8] [%] | inhibition [9] [%] | inhibition [10] [%] | inhibition [11] [%] | inhibition [12] [%] | inhibition [13] [%] | inhibition [14] [%] | inhibition [15] [%] | inhibition [16] [%] | inhibition [17] [%] | inhibition [18] [%] | inhibition [19] [%] | inhibition [20] [%] | further results
Cc1cccc(C)c1OCCOCCN[C@@H](C)CO | 35.8 | -6.7 | 15.7 | 5.2 | 5.7 | -0.8 | 14.7 | 11.1 | 5.8 | 41.2 | 16.2 | -4.4 | 47.4 | 32.1 | 3 | 54 | 78.8 | 8.3 | 3 | 16.2 | inhibition [21]: 9%; inhibition [22]: 63.9%; inhibition [23]: 28.3%; inhibition [24]: 1.6%; inhibition [25]: 34.5%; inhibition [26]: 16.5%; inhibition [27]: 2.2%; inhibition [28]: 2.7%; Activity [29]: inactive; inhibition [30]: 37.2%; inhibition [31]: 11.1%
Cc1cccc(C)c1OCCOCCN[C@H](C)CO | 40.9 | -3.9 | 11.2 | 10.1 | 8.6 | -3.2 | 12 | 4.8 | 9.6 | 2.2 | 12.4 | -3.4 | 34.7 | 22.6 | -1.8 | 29.3 | 89.4 | 31.3 | 14.9 | 24.5 | inhibition [21]: 5.3%; inhibition [22]: 70.6%; inhibition [23]: 32.3%; inhibition [24]: -3.9%; inhibition [25]: 52.6%; inhibition [26]: -1.8%; inhibition [27]: -3.6%; inhibition [28]: 2.9%; Activity [29]: inactive; inhibition [30]: 20.8%; inhibition [31]: 12.6%
